Assay results as given in article PMC3423956 (European journal of medicinal chemistry, 2009).

Tests used:
[1] = system: HSV-1 (strain F); assay: HSV-1 plaque reduction assay in Vero cells; format: cell-based; conditions: Human alphaherpesvirus 1, Vero
[2] = system: herpes simplex virus (HSV); conditions: cited from earlier work
[3] = Stability in solution; format: physicochemical; conditions: for conversion to ACV: water
Procedure, shortened: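 Test compound was diluted from a freshly made stock into water and into methanol. Half was kept at room temperature and half in the autosampler at 4°C. Samples were injected every 15 min for 2 hr, then hourly, daily and weekly. Analysis was LC-MS/MS on a C18 column (ammonium formate pH 3 or water / methanol gradient, 30°C, ESI+, SRM). Guanine-analog formation was quantified against parent-nucleoside and acyclovir calibrations (10–1000 nM).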

[4] = system: HCV subgenomic RNA replicon; assay: Anti-HCV activity in Huh-7 cells with HCV subgenomic RNA replicon system; format: cell-based; conditions: Hepatitis C virus, Huh-7, read-out: Anti-HCV activity Huh-7 cells EC50, Huh-7 cells, HCV replicon

| Structure (SMILES) | reversion to parent nucleoside (7 or 8) ([3]; after 3 weeks) [%] | EC50 [4] [nM] | other results |
| --- | --- | --- | --- |
| Nc1nc2c(ncn2COCCO)c(=O)[nH]1 [ACV, acyclovir] | – | – | EC50 ([1]; read-out: Activity against HSV-1 EC50): 75 nM; EC90 ([1]; read-out: Activity against HSV-1 EC90): 700 nM |
| COc1ccc(-c2cn3c(O)c4ncn(COCCO)c4nc3n2)cc1 [Compound 3, 6-(4-MeOPh)-TACV] | – | – | activity against herpes simplex virus (HSV) compared with parent [2]: as active as their parent congeners; conversion to ACV ([3]; after 3 weeks): 35%; conversion to ACV ([3]; after 4 days): 4% |
| COc1ccc(-c2cn3c(=O)c4ncn([C@H]5C[C@H](N=[N+]=[N-])[C@@H](CO)O5)c4nc3[nH]2)cc1 [Compound 32, 3-(3-Azido-2,3-dideoxy-β-D-erythro-pentofuranosyl)-3,9-dihydro-6-(4-methoxyphenyl)-9-oxo-5H-imidazo-[1,2-a]purine] | 60 | – | – |
| COc1ccc(-c2cn3c(=O)c4ncn([C@@H]5O[C@H](CO)[C@@H](O)[C@@]5(C)O)c4nc3[nH]2)cc1 [Compound 36, 3-(β-D-2-C-Methyl-ribofuranosyl)-3,9-dihydro-6-(4-methoxy-phenyl)-9-oxo-5H-imidazo-[1,2-a]purine] | 30 | < 10000 | – |
| C[C@@]1(O)[C@H](O)[C@@H](CO)O[C@H]1n1cnc2c(=O)n3cc(-c4cccs4)[nH]c3nc21 [Compound 39, 3-(β-D-2-C-Methyl-ribofuranosyl)-3,9-dihydro-6-(2-thienyl)-9-oxo-5H-imidazo-[1,2-a]purine] | 60 | < 10000 | – |
